# Bioassay records from PubChem.
# NSD2 HMT inh – blocks human histone methyltransferase NSD2; O96028; NSD2 peptide methylation, AlphaScreen, 120 min; inhibition, % at 12.5 µM; 310,000 compounds, 0.54% hits; AID 743445; in the data active means inhibition above about 50%
# Target sequence (O96028 whole entry, looked up): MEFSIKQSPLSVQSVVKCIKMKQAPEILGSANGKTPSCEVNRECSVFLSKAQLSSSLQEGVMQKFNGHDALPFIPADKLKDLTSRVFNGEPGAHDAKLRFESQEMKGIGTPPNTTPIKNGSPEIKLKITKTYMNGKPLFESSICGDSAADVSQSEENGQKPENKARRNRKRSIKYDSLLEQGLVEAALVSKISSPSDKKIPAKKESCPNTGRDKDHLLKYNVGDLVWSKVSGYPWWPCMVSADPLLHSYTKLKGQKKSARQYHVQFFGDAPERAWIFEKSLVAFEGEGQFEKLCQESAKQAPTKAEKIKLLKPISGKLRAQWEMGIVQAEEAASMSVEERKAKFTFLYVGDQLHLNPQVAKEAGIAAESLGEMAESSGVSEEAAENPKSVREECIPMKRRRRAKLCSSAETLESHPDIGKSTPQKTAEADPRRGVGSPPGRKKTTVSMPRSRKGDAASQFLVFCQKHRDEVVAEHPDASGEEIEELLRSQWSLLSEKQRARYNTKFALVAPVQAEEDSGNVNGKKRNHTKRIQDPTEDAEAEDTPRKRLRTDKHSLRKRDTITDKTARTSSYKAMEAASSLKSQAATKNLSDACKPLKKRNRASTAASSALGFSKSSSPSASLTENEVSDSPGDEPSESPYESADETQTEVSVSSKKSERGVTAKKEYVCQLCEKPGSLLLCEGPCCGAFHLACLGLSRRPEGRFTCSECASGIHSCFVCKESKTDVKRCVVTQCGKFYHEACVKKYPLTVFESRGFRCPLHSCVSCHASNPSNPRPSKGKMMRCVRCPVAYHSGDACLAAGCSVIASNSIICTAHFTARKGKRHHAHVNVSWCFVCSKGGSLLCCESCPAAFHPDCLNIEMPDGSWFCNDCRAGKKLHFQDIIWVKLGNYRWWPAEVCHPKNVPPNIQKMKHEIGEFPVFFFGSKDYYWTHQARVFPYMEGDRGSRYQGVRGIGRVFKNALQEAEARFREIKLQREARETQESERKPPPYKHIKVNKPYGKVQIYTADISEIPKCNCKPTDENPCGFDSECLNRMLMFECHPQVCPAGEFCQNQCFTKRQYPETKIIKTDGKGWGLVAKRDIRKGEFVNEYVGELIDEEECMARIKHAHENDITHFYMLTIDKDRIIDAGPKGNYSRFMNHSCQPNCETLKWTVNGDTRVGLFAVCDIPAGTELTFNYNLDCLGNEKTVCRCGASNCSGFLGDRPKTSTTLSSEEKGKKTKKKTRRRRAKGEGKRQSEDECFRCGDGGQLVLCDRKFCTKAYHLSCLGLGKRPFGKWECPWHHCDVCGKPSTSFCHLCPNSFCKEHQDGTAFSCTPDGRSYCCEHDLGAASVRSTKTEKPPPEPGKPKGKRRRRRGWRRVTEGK
# FN deposit inh – fibronectin deposition inhibition; inhibition, % at 12.6 µM; AID 743247; 350,000 compounds, 0.086% hits; AH1F fibroblasts, Alexa488-fibronectin deposition fluorescence, overnight;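 active means mean inhibition across replicates of 30% or more, regardless of how many single replicates reach that level; inconclusive means mean under 30% yet at least half of replicates reach 30%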;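 further: positive control wells lacked labelled fibronectin entirely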
#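 Assay system: AH1F fibroblasts assembling fluorescent fibronectin matrix; Amount: 10000 AH1F cells per well; Buffer or medium: DMEM, 2% serum; Probe or stimulus: Alexa488-fibronectin, 24 nM final in well; Doses: single compound dose, delivered by pin transfer; Incubation: 1 h adhesion, overnight exposure; Measured by: fluorescence 485/525 nm; Read-out: fibronectin deposition inhibition.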
# RAD54 branch – inhibitors of human RAD54 branch migration; Q92698; RAD54 Holliday junction branch migration, FAM/BHQ fluorescence; inhibition, % at 10.4 µM; 360,000 compounds, 0.14% hits; AID 602329;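 active means mean normalized replicate activity at least 40 and at least half of replicates scoring 40 or more; inconclusive means only one of the two criteria met; inactive means mean below 40 and under half of replicates reaching 40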;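 further: 0% = median of neutral control wells and 100% = median of positive control wells; inhibitors cause a drop in the FAM fluorescence signal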
# RAD52 anneal inh – blocks human RAD52 DNA annealing. inhibition, % at 18.7 µM. P43351. 360,000 compounds, 0.46% hits. recombinant RAD52 DNA annealing, FRET fluorescence. AID 651710;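 active means every replicate showing at least 50% inhibition; inconclusive means mean inhibition at least 50% but not in every replicate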
# Glyco luc inh – blocks N-linked glycosylation in D54 reporter cells; D54 ERlucT glycosylation luciferase reporter, 24 h; percent of 100 nM tunicamycin response; reporter increase, % at 12.5 µM; 360,000 compounds, 0.23% hits; AID 588692;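 active means mean luciferase reporter signal, scaled so untreated is 0 and the glycosylation-blocking control 100, at or above a set limit in every replicate; inconclusive means mean reaches the limit but not every replicate does; inactive means mean below the limit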;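 further: luciferase carries N-glycosylation sites so blocking glycosylation raises the light; 0% = median of neutral control wells and 100% = median of 100 nM tunicamycin wells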
# AF4-AF9 inh – MLL-AF4/AF9 protein interaction inhibition. 350,000 compounds, 0.47% hits. AlphaScreen, biotin-AF4 peptide binding to FLAG-AF9. P42568. inhibition, % at 10 µM. AID 651704;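 active means every replicate reaching a set inhibition limit, whatever the replicate mean, cut at about 25% in these data; inconclusive means mean inhibition reaches that limit but some replicates miss it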;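 further: 0% = plate neutral control median and 100% = total signal loss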
# AlphaScreen art – counter-screen for NSD2 inhibitors: AlphaScreen artifacts. AC35, µM (titrated, usually from 10 µM), for inactives: at the highest dose activity change, negative = signal loss. shares compounds with NSD2 HMT inh. AlphaScreen artifact counterscreen, preloaded methylated H4 peptide. 1,500 compounds, 9.4% hits; call rule not given here
# Starred values were filed as active, the others as inactive; u = inconclusive; x = no result shown. Sampled rows, rich in hits. Any-hit rate of the full collection: about 1.2%.
SMILES,NSD2 HMT inh,FN deposit inh,RAD54 branch,RAD52 anneal inh,Glyco luc inh,AF4-AF9 inh,AlphaScreen art
CCN(CC)CCNC(=O)CN1C(=O)COc2ccc(S(=O)(=O)N3CCOCC3)cc21,81*,-1,-6,-7,1,-3,0%
CCCCN1C(N)=NC[C@@H]1Cc1ccc(O)cc1,x,6,-6,-4,0,-1,x
O=C(NCCC(=O)N1CCc2ccccc21)c1ccco1,68*,0,-13,3,0,-3,-2%
CC=Cc1ccc2n(c1=O)C[C@H]1[C@H](CO)[C@@H](C(=O)NCc3ccc4c(c3)OCO4)[C@@H]2N1C(=O)CC (mixture of isomers),x,x,8,-4,x,-3,x
CCN1CCN(Cc2ccc(NC(=O)c3ccc(C)c(NC(=O)c4nccn4C)c3)cc2C(F)(F)F)CC1,x,1,3,6,-9,4,x
Nc1cc(S(=O)(=O)O)cc([N+](=O)[O-])c1O,87*,18,x,-11,1,-4,-5%
COc1ccccc1NC(=O)Nc1ccc2c(c1)C(=O)N(C)C[C@@H](OC)[C@H](C)CN(C)[C@H](C)CO2,x,9,6,3,x,0,x
CCOc1cccc(=O)c2c(C)n(-c3ccc(C(=O)O)cc3)c(C)c12,93*,0,-12,-126,2,-4,-5%
Cc1noc(C)c1NC(=O)Nc1ccc2c(c1)C(=O)N([C@@H](C)CO)C[C@@H](C)[C@H](CN(C)C(=O)Nc1ccc3c(c1)OCO3)OCCCC[C@H](C)O2,x,-3,15,-1,x,0,x
CSc1nnc(-c2ccco2)c(-c2ccco2)n1,114*,-7,0,-22,3,x,-8%
Nc1ccc2c(O)cc(S(=O)(=O)O)cc2c1,80*,-6,73*,-120,-1,-6,-21%
CC(C)C[C@@H]1COCc2cn(nn2)CC[C@H](Cc2ccc(-c3ccccc3)cc2)C(=O)N1,x,-6,x,x,x,x,x
O=c1c2ccccc2oc2ccc(C#CC3(O)CCCCC3)cc12,x,-7,-9,-19,-18,-16,x
CC=Cc1ccc2n(c1=O)C[C@H]1[C@H](CO)[C@@H](C(=O)NCCC)[C@@H]2N1CC1CC1 (mixture of isomers),x,x,4,13,x,-1,x
CCCNC(=O)C[C@@H]1CC[C@H]2[C@@H](COc3ccc(NC(=O)CCC)cc3C(=O)N2C)O1,x,x,4,7,x,-1,x
N=c1c(C(=O)NCc2ccco2)cc2c(=O)n3ccccc3nc2n1C1CCCC1,66*,-16,-1,-58,5,2,1%
O=C(NC[C@H]1CC[C@@H]2[C@@H](CN2Cc2cc(-c3ccccc3)on2)O1)c1ccc2c(c1)OCO2,x,x,x,-3,x,x,x
CCCCc1cc(=O)oc2cc(OC(C)C(=O)NCCN3CCOCC3)ccc12 (centres undefined),-4,8,4,1,1,-3,x
CCCCCCNc1c([N+](=O)[O-])cc(C)cc1[N+](=O)[O-],53*,-1,-1,x,-2,x,9.9µM*
CN1/C(=C\C(=O)COC(=O)c2ccc(O)c(O)c2)C(C)(C)c2ccccc21,56*,x,x,-84,x,-2,-10%
CCc1c(C)nc2ncnn2c1Nc1ccc(C)cc1,55*,0,4,-10,0,-2,-1%
COC(=O)CCCC(=O)NC1CC(C)(C)Cc2c1cnn2-c1ccc(C)cc1 (centres undefined),55*,0,-7,6,1,0,-1%
N#Cc1cccc(-c2ccc(C3[C@@H]4CN(C(=O)Nc5ccccc5)C[C@H]3N4)cc2)c1 (some centres undefined),x,5,x,3,x,-7,x
C[C@@H]1CCCCO[C@@H](CN(C)S(=O)(=O)c2cn(C)cn2)[C@@H](C)CN([C@H](C)CO)C(=O)c2cc(NC(=O)CCC(F)(F)F)ccc2O1,x,x,-3,-9,x,1,x
Cc1ccc2nc(N(CCCN(C)C)C(=O)CCc3ccccc3)sc2c1,-4,2,x,40,0,13,x
Cc1noc(C)c1NC(=O)Nc1ccc2c(c1)C(=O)N([C@H](C)CO)C[C@H](C)[C@H](CN(C)Cc1ccc(C(F)(F)F)cc1)OCCCC[C@H](C)O2,x,x,-9,12,x,8,x
